High-throughput results deposited in PubChem by several laboratories.
Sampled rows, rich in hits. Any-hit rate of the full collection: about 3.8%.
Lipid droplet = modulators of hepatic lipid droplet formation | AML12 mouse hepatocytes, oleate lipid droplets, BODIPY imaging | inhibition, % at 6.5 µM | actives 0.4% (n = 240,000) | AID 1656;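 active = lipid droplet intensity inhibited by at least 50%, with more than 500 cells counted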
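Test system: AML12 mouse liver cells; schedule: overnight exposure; technique: high-content imaging of BODIPY-stained droplets and DAPI nuclei; read-out: % inhibition of corrected integrated BODIPY droplet signal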
HSP90 refold inh = inhibitors of HSP90 luciferase refolding in rabbit reticulocyte lysate. luciferase refolding luminescence, 3 h. inhibition, % at 5.6 µM. actives 0.91% (n = 290,000). AID 1789;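 active = inhibition above the screen-wide mean plus 3 SD, computed separately per campaign, cut at about 16% in these data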;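 also: inhibitors lower the luminescence because luciferase stays unfolded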
HCV NS3 hel inh = blocks Hepatitis C virus NS3 helicase unwinding; NS3 helicase DNA unwinding, Cy5 molecular beacon fluorescence; inhibition, % at 10.9 µM; actives 0.56% (n = 290,000); AID 1800;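 active = inhibition above the mean of all tested compounds plus 3 SD, set per campaign, cut at about 35% in these data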
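Test system: hepatitis C virus NS3 helicase domain fragment enzyme. Also added: annealed dual-labelled DNA beacon duplex, ATP-started. Timing: 60 min unwinding reaction at 25 °C after ATP addition. Technique: Cy5 fluorescence. Measure: % inhibition of unwinding.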
HSF1 inh = HSF1 inhibition; actives 0.77% (n = 300,000); activity change, negative = inhibition, % at 7.5 µM (by protocol); NIH3T3-HGL HSE-luciferase, MG132-induced, luminescence 8 h; active compounds read low; AID 2098;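 active = more than half of replicate wells show activity change below -50%, luminescence cut by over half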;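 also: luciferase reports HSF-1 transcriptional activity via heat shock element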
HSF-1 act = increases HSF-1 driven luciferase reporter signal | AID 504408 | activation, % at 9 µM | NIH3T3-HGL HSF-1 luciferase reporter, MG132, 8 h; 100% = twice DMSO control signal | actives 1.7% (n = 300,000);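 active = mean replicate activation of at least 50% with a set share of replicates each reaching 50%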
HSP90 confirm = confirmation of HSP90 inhibitors. actives 64% (n = 2,300). rabbit reticulocyte lysate, luciferase refolding luminescence, 3 h. inhibition, % at 5.9 µM. AID 1846. shares compounds with HSP90 refold inh; in the data active = inhibition above about 18%
FLuc counter = firefly luciferase inhibition, HSP90 counter-screen | shares compounds with HSP90 refold inh | inhibition, % at 5.9 µM | AID 1847 | actives 48% (n = 2,300) | purified native firefly luciferase, luminescence;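 active = inhibition above the mean inhibition of all tested sample wells plus 3 SD, cut at about 10% in these data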
Target sequence (P08659 whole entry, looked up): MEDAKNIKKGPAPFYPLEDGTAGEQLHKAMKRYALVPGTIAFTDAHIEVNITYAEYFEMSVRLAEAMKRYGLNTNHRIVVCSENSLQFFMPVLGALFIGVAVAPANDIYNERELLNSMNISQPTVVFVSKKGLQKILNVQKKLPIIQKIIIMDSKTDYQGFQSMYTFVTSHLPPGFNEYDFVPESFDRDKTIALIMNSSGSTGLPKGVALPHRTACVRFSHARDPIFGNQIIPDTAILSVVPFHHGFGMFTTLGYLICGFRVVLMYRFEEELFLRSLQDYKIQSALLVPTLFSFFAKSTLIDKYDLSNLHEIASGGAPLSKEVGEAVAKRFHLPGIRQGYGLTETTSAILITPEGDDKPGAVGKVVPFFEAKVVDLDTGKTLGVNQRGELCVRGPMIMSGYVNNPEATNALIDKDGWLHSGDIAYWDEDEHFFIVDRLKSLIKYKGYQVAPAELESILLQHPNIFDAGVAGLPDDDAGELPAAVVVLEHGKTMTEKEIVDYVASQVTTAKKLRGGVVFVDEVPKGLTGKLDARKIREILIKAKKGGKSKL
Hits are given with their value; 0 = inactive; - = no result shown.

SMILES | Lipid droplet | HSP90 refold inh | HCV NS3 hel inh | HSF1 inh | HSF-1 act | HSP90 confirm | FLuc counter
COC(=O)c1cc(C)nc2c1C(=O)C(=O)C=C2N1CCOCC1 | 0 | 44.7 | 0 | 0 | 0 | 91.1 | 0
O=C(NCc1nnnn1-c1ccc(F)c(F)c1)c1ccc(S(=O)(=O)N2CCOCC2)cc1 | - | - | - | 0 | 0 | - | -
CCSc1ccc2nnc(-c3ccc(F)cc3)n2n1 | 0 | 88 | 0 | 0 | 0 | 0 | 0
CCCC(C(=O)NCCC(C)C)N(Cc1ccccc1Cl)C(=O)c1snc(C(N)=O)c1N (centres undefined) | 0 | 17 | 0 | 0 | 0 | 0 | 0
O=C(CSc1cn(CCNC(=O)c2ccc3ccccc3c2)c2ccccc12)NCc1ccco1 | 0 | 19 | 0 | 0 | 0 | 22 | 0
O=C(c1cccc(Br)c1)c1cn(-c2ccccc2)nc1C(=O)c1ccccc1 | 0 | 0 | 0 | 0 | 0 | - | -
COc1ccccc1N(C(=O)c1csnn1)C(C(=O)NC1CCCC1)c1ccccc1 (centres undefined) | 0 | 0 | 0 | 0 | 0 | - | -
CNC(=O)c1ccsc1NC(=O)C1CCCN1S(=O)(=O)c1cccs1 (centres undefined) | - | - | - | 0 | 0 | - | -
CCOc1ccc(C(=O)Nc2nnc(SCC(=O)NCC3CCCO3)s2)cc1 (centres undefined) | 0 | 36 | 0 | 0 | 0 | 61 | 44
COc1cccc(Cn2cccc(NC(=O)NCc3ccccc3)c2=O)c1 | 0 | 18 | 0 | 0 | 0 | 0 | 0
CCOc1ccc(OCc2cccc(C(=O)N3CCCCCC3)c2)cc1 | 0 | 28 | 0 | 0 | 0 | 56 | 52
COc1ccc(CC(=O)N2CCc3ccccc3C2)cc1 | 0 | 0 | 0 | 0 | 0 | - | -
CC(C)c1c(C(=O)N/N=C/C2CC=CCC2)nnn1-c1nonc1N (centres undefined) | 0 | 0 | 0 | 0 | 0 | - | -
CCCCCNCc1cccc(Br)c1 | - | 0 | 0 | 0 | 0 | - | -
COc1ccc2cc(/C=N/NC(=O)CN(c3ccccc3)S(=O)(=O)c3ccccc3)c(Cl)nc2c1 | 0 | 0 | 0 | 0 | 0 | - | -
CCOc1ccc(N(CC(=O)NC2CCCC2)C(=O)CCC(=O)Nc2nc(C)cs2)cc1 | 0 | 0 | 0 | 0 | 0 | - | -
Fc1ccc(-n2nnc(-c3nccs3)n2)cc1 | 0 | 19.8 | 0 | 0 | 0 | 31.5 | 24.6
Cc1nnc(N2C(=O)C(=O)/C(=C(\O)c3ccc4c(c3)CC(C)O4)C2c2ccccc2)s1 (centres undefined) | 0 | 26.1 | 0 | 0 | 0 | 17.0 | 25.7
COc1ccc(C(=O)/C=C/c2ccc(OC)c(COc3ccc(F)cc3)c2)cc1 | - | 24 | 0 | 0 | 0 | 21 | 0
COCCCNC(=O)CSC1=Nc2ccccc2C2=NC(c3ccccc3)C(=O)N12 (centres undefined) | 0 | 0 | 0 | 0 | 0 | - | -
COc1ccc(C(=O)Nn2c(SCC(=O)NC3CCCC3)nc3ccccc3c2=O)cc1 | - | 72 | 0 | -58 | 0 | 52 | 49
C=CCSc1nc(C)c(CCCC)c(=O)[nH]1 | 0 | 0 | 0 | 0 | 0 | - | -
CCCS(=O)(=O)N1CCC(C(=O)NCCCN(CC)c2cccc(C)c2)CC1 | 0 | 0 | 0 | - | - | - | -
CC(C)(C)c1ccc(C(=O)Nc2nnc(SCC(=O)NCC3CCCO3)s2)cc1 (centres undefined) | 0 | 36 | 0 | 0 | 0 | 54 | 45
O=C(NN1C(=O)/C(=C/C=C/c2ccccc2)SC1=S)c1ccncc1 | 0 | 0 | 0 | 0 | 0 | - | -
SMILES | Lipid droplet | HSP90 refold inh | HCV NS3 hel inh | HSF1 inh | HSF-1 act | HSP90 confirm | FLuc counter
Cc1oc(-c2cccc(Cl)c2)nc1CN1CCCC(C(=O)NCc2ccco2)C1 (centres undefined) | - | 0 | 0 | 0 | 0 | - | -
COc1ccc(NC(=S)NNc2ccc(C(=O)O)cc2)cc1 | 0 | 21 | 0 | 0 | 0 | 42 | 38
Cc1ccccc1CC(=O)Nc1ccc(C(=O)N2CCCC2)cc1 | 0 | 0 | 0 | 0 | 0 | - | -
Cc1cc(CC(C)C)n(-c2nc3ccccc3c(=O)n2OCc2ccccc2)n1 | - | 18 | 0 | 0 | 0 | 0 | 9.5
CCOC(=O)Cc1csc(NC(=S)NC(=O)c2ccc(C)cc2)n1 | 0 | 36.0 | 0 | 0 | 0 | 40.5 | 0
CC(=O)c1ccc(-n2c(-c3cc(-c4ccsc4)n[nH]3)n[nH]c2=S)cc1 | 0 | 0 | 0 | 0 | 0 | - | -
COc1cc(N2Cc3ccccc3C2)ccc1C=O | 0 | 54 | 0 | 0 | 0 | 40 | 0
Cc1ccc(C(=O)N/C(=C/c2cccnc2)C(=O)N2CCCCCC2)cc1 | 0 | 0 | 0 | 0 | 0 | - | -
CCc1nnc(NC(=O)CSc2nc(C)c3c(c2C#N)CCCC3)s1 | - | 20.8 | 0 | 0 | 0 | 0 | 0
